Test results reported in ChEMBL document CHEMBL4004809, “Dibenzofurans and Pseudodepsidones from the Lichen Stereocaulon paschale Collected in Northern Quebec” (2017).
≈ marks a conversion by molar mass, not a printed value. Calls of active or inactive are those of the source. No cut-off for these calls is given here.

Assays:
Assay type in all cases: functional
[1] = test system: Porphyromonas gingivalis; assay: Antibacterial activity against Porphyromonas gingivalis ATCC 33277 after 24 hrs; details: ATCC 33277, 24 h
Summary of the method: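 P. gingivalis grown anaerobically (N2-H2-CO2 80:10:10) at 37 °C in Todd-Hewitt broth with 0.001% hemin and 0.0001% vitamin K. Overnight culture diluted to OD660 0.2 and added 1:1 to serial dilutions of compound (80 to 5 μM). Vehicle-only and penicillin G controls. After 24 h, MIC taken as lowest concentration giving complete growth inhibition. Triplicate.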

[2] = test system: Porphyromonas gingivalis; assay: Bactericidal activity against Porphyromonas gingivalis ATCC 33277 after 24 hrs; details: ATCC 33277, 24 h
Summary of the method: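 For MBC, P. gingivalis was run as in the anaerobic broth MIC set-up (THBHK, 37 °C, 24 h, 80 to 5 μM). 10 μL from wells without visible growth was spread on solid medium. MBC was read from these subcultures. Penicillin G served as reference. Triplicate.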

[3] = test system: Streptococcus mutans; assay: Bactericidal activity against Streptococcus mutans ATCC 25175 after 24 hrs; details: ATCC 25175, 24 h
Summary of the method: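 MBC for S. mutans was run after the aerobic 37 °C THBHK microdilution (80 to 5 μM, 24 h). 10 μL aliquots from wells lacking visible growth were plated on solid medium to find the minimal bactericidal concentration. Penicillin G served as reference. Triplicate.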

[4] = test system: Candida albicans; assay: Antifungal activity against Candida albicans ATCC 28366 assessed as growth inhibition at 80 uM after 24 hrs
Summary of the method: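 C. albicans cultured aerobically at 37 °C in yeast nitrogen base with 0.5% glucose. Overnight culture diluted to OD660 0.2 and added 1:1 to compound dilutions, top level 80 μM. Vehicle-only and nystatin controls included. Growth inhibition scored after 24 h. Triplicate.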

[5] = test system: Streptococcus mutans; assay: Antibacterial activity against Streptococcus mutans ATCC 25175 after 24 hrs; details: ATCC 25175, 24 h
Summary of the method: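 S. mutans grown aerobically at 37 °C in Todd-Hewitt broth with 0.001% hemin and 0.0001% vitamin K. Overnight culture diluted to OD660 0.2 and mixed 1:1 with serial compound dilutions (80 to 5 μM). Vehicle-only and penicillin G controls included. MIC = lowest concentration with complete growth inhibition after 24 h. Triplicate.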

MIC [1] [µM]	MIC [5] [µM]	SMILES	MBC [2] [µM]	MBC [3] [µM]	growth inhibition (GI) [4]
> 80	> 80	Cc1c(C(=O)O)c(O)cc2oc3cc(O)cc(C(=O)O)c3c12	> 80	> 80	inactive
80 (≈ 39.1 µg/mL)	80 (≈ 39.1 µg/mL)	CCCCCc1c(Oc2cc(OC)cc3c2C(=O)OC3(CCCC)OC)c(O)cc(O)c1C(=O)O (centres undefined)	80 (≈ 39.1 µg/mL)	80 (≈ 39.1 µg/mL)	inactive
> 80	> 80	COC(=O)c1c(C)cc(O)c(C=O)c1O [METHYL HAEMATOMMATE]	> 80	> 80	inactive
> 80	80 (≈ 34.4 µg/mL)	CCCCCc1cc(O)cc(O)c1Oc1cc(OC)cc2c1C(=O)OC2(O)CCCC (centres undefined) [SAKISACAULON A]	> 80	80 (≈ 34.4 µg/mL)	inactive
> 80	> 80	Cc1c(C(=O)O)c(O)cc2oc3cc(O)cc(CO)c3c12	> 80	> 80	inactive
20 (≈ 8.25 µg/mL)	10 (≈ 4.12 µg/mL)	CCC/C=C1\OC(=O)c2c(Oc3c(O)cc(O)cc3CCCCC)cc(OC)cc21	20 (≈ 8.25 µg/mL)	20 (≈ 8.25 µg/mL)	inactive
80 (≈ 36.5 µg/mL)	20 (≈ 9.13 µg/mL)	CCCCCc1c2c(cc(O)c1C(=O)O)OC(=O)c1c(cc(OC)cc1C(=O)CCCC)O2 [LOBARIC ACID]	80 (≈ 36.5 µg/mL)	80 (≈ 36.5 µg/mL)	inactive
> 80	> 80	COC(=O)c1c(C)cc(O)c(C)c1O [ATRARIC ACID]	> 80	> 80	inactive
40 (≈ 19.5 µg/mL)	80 (≈ 39.1 µg/mL)	CCCCCc1c(Oc2cc(OC)cc(C(=O)CCCC)c2C(=O)OC)c(O)cc(O)c1C(=O)O	40 (≈ 19.5 µg/mL)	> 80	inactive
80 (≈ 35.6 µg/mL)	80 (≈ 35.6 µg/mL)	CCCCCc1cc(O)cc(O)c1Oc1cc(OC)cc(C(=O)CCCC)c1C(=O)OC	80 (≈ 35.6 µg/mL)	> 80	inactive
80 (≈ 35.6 µg/mL)	80 (≈ 35.6 µg/mL)	CCCCCc1cc(O)cc(O)c1Oc1cc(OC)cc2c1C(=O)OC2(CCCC)OC (centres undefined)	80 (≈ 35.6 µg/mL)	80 (≈ 35.6 µg/mL)	inactive
0.29 (≈ 0.097 µg/mL)	0.15 (≈ 0.0502 µg/mL)	CC1(C)S[C@@H]2[C@H](NC(=O)Cc3ccccc3)C(=O)N2[C@H]1C(=O)O [PENICILLIN G]	2.3 (≈ 0.769 µg/mL)	4.7 (≈ 1.57 µg/mL)	–
> 80	> 80	Cc1cc(O)cc2oc3cc(O)cc(CO)c3c12	> 80	> 80	inactive
